Calls of active or inactive are those of the source. The rule behind the calls is not given here.
Legend:
PC-3 [1] = experiment: Antiproliferative activity against human PC3 cells expressing PCDNA after 72 hrs by MTT assay; assay type: functional, cell-based; conditions: PC-3, 72 h
How it was run: (§1)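 Cells (PC3 and its PCDNA- and SKP2-transfected lines, DU145) grown in RPMI 1640 with 10% FBS; G418 added for transfected lines. Exponential cells seeded 1 × 10⁴/well, 24 h at 37 °C, then fresh medium with compounds at several concentrations for 72 h. MTT 1–3 h at 37 °C, dissolved in 4% HCl/96% isopropanol, absorbance 570 nm. Triplicate per concentration; IC50 from dose–response curves.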

PC-3 [2] = experiment: Antiproliferative activity against human PC3 cells expressing SKP2 after 72 hrs by MTT assay; assay type: functional, cell-based; conditions: PC-3, 72 h; how it was run: as §1
[3] = target: T1, Prostaglandin G/H synthase 2 (Ovis aries) (UniProt P79208); experiment: Inhibition of ovine COX-2 assessed as using arachidonic acid as substrate at 10 uM preincubated for 5 mins prior to substrate addition measured after 2 hrs by enzyme immunoassay relative to control; conditions: in the assay text read “after 2 mins” for “after 2 hrs”
T1 sequence (whole entry): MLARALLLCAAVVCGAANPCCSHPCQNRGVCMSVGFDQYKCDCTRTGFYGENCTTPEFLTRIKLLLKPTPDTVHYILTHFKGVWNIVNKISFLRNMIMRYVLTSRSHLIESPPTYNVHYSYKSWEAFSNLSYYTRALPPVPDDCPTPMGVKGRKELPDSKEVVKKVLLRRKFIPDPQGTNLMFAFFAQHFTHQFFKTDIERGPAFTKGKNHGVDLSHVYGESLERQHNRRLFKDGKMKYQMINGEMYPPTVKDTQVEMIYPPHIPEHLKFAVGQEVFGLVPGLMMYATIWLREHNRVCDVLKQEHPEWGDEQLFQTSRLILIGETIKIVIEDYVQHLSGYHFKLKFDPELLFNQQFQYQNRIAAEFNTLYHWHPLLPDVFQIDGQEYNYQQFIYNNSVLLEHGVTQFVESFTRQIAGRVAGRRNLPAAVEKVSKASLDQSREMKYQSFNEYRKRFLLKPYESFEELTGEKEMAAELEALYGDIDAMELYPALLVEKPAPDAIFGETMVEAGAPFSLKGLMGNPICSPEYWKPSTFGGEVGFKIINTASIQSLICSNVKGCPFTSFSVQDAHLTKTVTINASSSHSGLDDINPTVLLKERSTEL
How it was run: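 Ovine COX-1 or COX-2 with heme in 0.1 M Tris-HCl pH 8.0, 5 mM EDTA, 2 mM phenol; compound (0.001–100 µM final, DMSO stocks) preincubated 5 min at 37 °C, then arachidonic acid added, stopped with 1 M HCl after 2 min. PGF2α (SnCl2 reduction) quantified by competitive EIA at 412 nm; % inhibition vs controls; mean of two determinations.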

DU-145 = experiment: Antiproliferative activity against human DU145 cells after 72 hrs by MTT assay; assay type: functional, cell-based; conditions: DU-145, 72 h; how it was run: as §1
PC-3 [4] = experiment: Antiproliferative activity against human PC3 cells after 72 hrs by MTT assay; assay type: functional, cell-based; conditions: PC-3, 72 h; how it was run: as §1
[5] = target: T2, Prostaglandin G/H synthase 1 (Ovis aries) (UniProt P05979); experiment: Inhibition of ovine COX-1 assessed as using arachidonic acid as substrate at 10 uM preincubated for 5 mins prior to substrate addition […] by enzyme immunoassay relative to control
T2 sequence (whole entry): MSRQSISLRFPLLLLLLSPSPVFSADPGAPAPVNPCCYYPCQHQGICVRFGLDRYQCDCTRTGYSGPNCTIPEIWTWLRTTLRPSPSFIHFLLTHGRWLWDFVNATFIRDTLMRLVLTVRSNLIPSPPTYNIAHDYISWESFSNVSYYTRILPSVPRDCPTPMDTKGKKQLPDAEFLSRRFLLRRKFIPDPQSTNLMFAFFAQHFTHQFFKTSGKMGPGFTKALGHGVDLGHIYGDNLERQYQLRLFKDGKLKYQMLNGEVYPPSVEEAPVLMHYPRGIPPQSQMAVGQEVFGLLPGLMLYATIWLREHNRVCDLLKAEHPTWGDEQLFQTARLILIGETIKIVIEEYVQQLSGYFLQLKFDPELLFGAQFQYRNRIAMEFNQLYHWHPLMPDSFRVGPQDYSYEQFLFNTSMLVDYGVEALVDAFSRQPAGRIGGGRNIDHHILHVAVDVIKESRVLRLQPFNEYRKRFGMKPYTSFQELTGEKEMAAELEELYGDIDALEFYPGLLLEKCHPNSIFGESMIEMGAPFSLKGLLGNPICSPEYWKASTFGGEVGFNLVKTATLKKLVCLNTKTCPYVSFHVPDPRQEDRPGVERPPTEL

[6] = target: T1, Prostaglandin G/H synthase 2 (Ovis aries); experiment: Inhibition of ovine COX-2 assessed as using arachidonic acid as substrate at 10 uM preincubated for 5 mins prior to substrate addition measured after 2 mins by enzyme immunoassay relative to control

SMILES	IC50 (PC-3 [1]) [µM]	IC50 (PC-3 [2]) [µM]	inhibition [3]	IC50 (DU-145) [µM]	IC50 (PC-3 [4]) [µM]	inhibition [5]	inhibition [6] [%]
CC(C)=C1OC(=O)C(c2ccc(F)cc2)=C1c1ccc(S(C)(=O)=O)cc1	> 50	> 50	–	–	–	–	–
CS(=O)(=O)c1ccc(C2=C(c3ccc(F)cc3)C(=O)O/C2=C\c2ccccc2Cl)cc1	> 50	> 50	–	–	–	–	–
COc1cc(/C=C2\OC(=O)C(c3ccccc3)=C2c2ccc(S(C)(=O)=O)cc2)ccc1O	> 125	25.5	36.6%	> 50	> 50	–	–
CS(=O)(=O)c1ccc(C2=C(c3ccccc3Cl)C(=O)O/C2=C\c2ccc3c(c2)OCO3)cc1	> 50	> 50	–	–	–	–	–
CN(C)c1ccc(/C=C2\OC(=O)C(c3ccc(F)cc3)=C2c2ccc(S(C)(=O)=O)cc2)cc1	> 50	47.2	inactive	> 50	> 50	inactive	–
CS(=O)(=O)c1ccc(C2=C(c3ccccc3Cl)C(=O)O/C2=C\c2ccc(O)cc2)cc1	> 50	> 50	–	–	–	–	2.27
CS(=O)(=O)c1ccc(C2=C(c3ccccc3)C(=O)O/C2=C\c2ccco2)cc1	> 100	> 100	inactive	–	–	inactive	–
O=c1[nH]cc(F)c(=O)[nH]1 [FLUOROURACIL]	31.4	–	–	–	–	–	–
CN(C)c1ccc(/C=C2\OC(=O)C(c3ccccc3)=C2c2ccc(S(C)(=O)=O)cc2)cc1	> 50	> 50	–	–	–	–	–
CS(=O)(=O)c1ccc(C2=C(c3ccccc3Cl)C(=O)O/C2=C\c2cccc3ccccc23)cc1	> 50	> 50	–	–	–	–	–
CS(=O)(=O)c1ccc(C2=C(c3ccc(F)cc3)C(=O)O/C2=C\c2ccco2)cc1	> 50	> 50	–	–	–	–	–
CS(=O)(=O)c1ccc(C2=C(c3ccccc3Cl)C(=O)O/C2=C\c2ccccc2Cl)cc1	> 50	> 50	–	–	–	–	–
COc1cc(/C=C2\OC(=O)C(c3ccccc3)=C2c2ccc(S(C)(=O)=O)cc2)cc(OC)c1OC	> 90	> 100	–	–	–	–	–
CS(=O)(=O)c1ccc(C2=C(c3ccccc3Cl)C(=O)O/C2=C\c2ccco2)cc1	> 50	> 50	–	–	–	–	–
CS(=O)(=O)c1ccc(C2=C(c3ccccc3)C(=O)O/C2=C\c2cccc3ccccc23)cc1	> 50	> 50	–	–	–	–	–
COc1cc(/C=C2\OC(=O)C(c3ccc(F)cc3)=C2c2ccc(S(C)(=O)=O)cc2)cc(OC)c1OC	> 50	25.4	–	> 50	> 50	–	20.8
CC(C)=CCC/C(C)=C\C=C1/OC(=O)C(c2ccccc2)=C1c1ccc(S(C)(=O)=O)cc1	> 50	> 50	–	–	–	–	–
CS(=O)(=O)c1ccc(C2=C(c3ccc(F)cc3)C(=O)O/C2=C\c2ccc(Br)cc2)cc1	> 50	> 50	–	–	–	–	–
CS(=O)(=O)c1ccc(C2=C(c3ccccc3)C(=O)O/C2=C\c2ccccc2)cc1	> 90	> 90	–	–	–	–	–
CS(=O)(=O)c1ccc(C2=C(c3ccccc3)C(=O)O/C2=C\c2ccc(O)cc2)cc1	25.9	> 50	14.4%	> 50	> 50	–	–
COc1ccc(/C=C2\OC(=O)C(c3ccc(F)cc3)=C2c2ccc(S(C)(=O)=O)cc2)cc1	> 50	> 50	inactive	–	–	10.2%	–

SMILES	IC50 (PC-3 [1]) [µM]	IC50 (PC-3 [2]) [µM]	inhibition [3]	IC50 (DU-145) [µM]	IC50 (PC-3 [4]) [µM]	inhibition [5]	inhibition [6] [%]
COc1cc(/C=C2\OC(=O)C(c3ccccc3Cl)=C2c2ccc(S(C)(=O)=O)cc2)ccc1O	> 50	25.1	14.9%	> 50	> 50	–	–
CN(C)c1ccc(/C=C2\OC(=O)C(c3ccccc3Cl)=C2c2ccc(S(C)(=O)=O)cc2)cc1	> 50	30.1	4.49%	> 50	> 50	–	–
COc1cc(/C=C2\OC(=O)C(c3ccccc3Cl)=C2c2ccc(S(C)(=O)=O)cc2)cc(OC)c1OC	> 50	> 50	–	–	–	–	–
CS(=O)(=O)c1ccc(C2=C(c3ccccc3)C(=O)O/C2=C\c2cccc([N+](=O)[O-])c2)cc1	> 90	> 100	inactive	–	–	inactive	–
CS(=O)(=O)c1ccc(C2=C(c3ccccc3)C(=O)OC2)cc1 [ROFECOXIB]	> 50	> 50	–	200	200	–	–
CS(=O)(=O)c1ccc(C2=C(c3ccc(F)cc3)C(=O)O/C2=C\c2ccc(Cl)cc2)cc1	> 50	> 50	inactive	–	–	–	–
CS(=O)(=O)c1ccc(C2=C(c3ccccc3)C(=O)O/C2=C\c2ccc3c(c2)OCO3)cc1	37.2	50.6	–	> 50	> 50	–	24.6
CS(=O)(=O)c1ccc(C2=C(c3ccc(F)cc3)C(=O)O/C2=C\c2ccc(O)cc2)cc1	25.9	25.7	19.5%	> 50	> 50	–	–
CS(=O)(=O)c1ccc(C2=C(c3ccccc3Cl)C(=O)O/C2=C\c2ccc(Br)cc2)cc1	> 50	> 50	–	–	–	–	–
CS(=O)(=O)c1ccc(C2=C(c3ccc(F)cc3)C(=O)O/C2=C\c2cccc3ccccc23)cc1	20	25.4	inactive	> 50	> 50	–	–
COC1(C)OC(=O)C(c2ccc(F)cc2)=C1c1ccc(S(C)(=O)=O)cc1 (stereo not given)	36.4	> 50	–	> 50	> 50	–	32.4
CS(=O)(=O)c1ccc(C2=C(c3ccc(F)cc3)C(=O)O/C2=C\c2ccccc2)cc1	> 50	> 50	–	–	–	–	–
CS(=O)(=O)c1ccc(C2=C(c3ccccc3Cl)C(=O)OC2)cc1	> 50	> 50	7.97%	–	–	inactive	–
CS(=O)(=O)c1ccc(C2=C(c3ccc(F)cc3)C(=O)O/C2=C\c2ccc(F)cc2)cc1	> 50	> 50	–	–	–	–	–
CS(=O)(=O)c1ccc(C2=C(c3ccccc3Cl)C(=O)O/C2=C\c2ccc(F)cc2)cc1	> 50	> 50	–	–	–	–	–
CS(=O)(=O)c1ccc(C2=C(c3ccc(F)cc3)C(=O)O/C2=C\c2cccc([N+](=O)[O-])c2)cc1	> 50	> 50	inactive	–	–	inactive	–
CS(=O)(=O)c1ccc(C2=C(c3ccccc3)C(=O)O/C2=C\c2ccc(Br)cc2)cc1	25.2	> 50	inactive	> 50	> 50	–	–
CS(=O)(=O)c1ccc(C2=C(c3ccccc3)C(=O)O/C2=C\c2ccc(Cl)cc2)cc1	> 50	> 50	inactive	–	–	14.6%	–
CC(C)=C1OC(=O)C(c2ccccc2)=C1c1ccc(S(C)(=O)=O)cc1	> 50	> 50	–	–	–	–	–
COC1(C)OC(=O)C(c2ccccc2)=C1c1ccc(S(C)(=O)=O)cc1 (stereo not given)	37.1	20.3	–	> 50	> 50	–	–
CS(=O)(=O)c1ccc(C2=C(c3ccc(F)cc3)C(=O)O/C2=C\c2ccc3c(c2)OCO3)cc1	> 50	> 50	–	–	–	–	–
